ChEMBL document CHEMBL1921685, “Design and synthesis of triazolopyridazines substituted with methylisoquinolinone as selective c-Met kinase inhibitors” (Bioorg Med Chem Lett, 2011)

Experiments:
[1] = target: Hepatocyte growth factor receptor (Homo sapiens, UniProt P08581); experiment: Inhibition of recombinant c-met by HTRF assay
[2] = target: Macrophage-stimulating protein receptor (Homo sapiens, UniProt Q04912); experiment: Inhibition of RON
[3] = target: T1, Receptor-type tyrosine-protein kinase FLT3 (Homo sapiens, UniProt P36888); experiment: Inhibition of FLT3
T1 sequence (P36888 whole entry): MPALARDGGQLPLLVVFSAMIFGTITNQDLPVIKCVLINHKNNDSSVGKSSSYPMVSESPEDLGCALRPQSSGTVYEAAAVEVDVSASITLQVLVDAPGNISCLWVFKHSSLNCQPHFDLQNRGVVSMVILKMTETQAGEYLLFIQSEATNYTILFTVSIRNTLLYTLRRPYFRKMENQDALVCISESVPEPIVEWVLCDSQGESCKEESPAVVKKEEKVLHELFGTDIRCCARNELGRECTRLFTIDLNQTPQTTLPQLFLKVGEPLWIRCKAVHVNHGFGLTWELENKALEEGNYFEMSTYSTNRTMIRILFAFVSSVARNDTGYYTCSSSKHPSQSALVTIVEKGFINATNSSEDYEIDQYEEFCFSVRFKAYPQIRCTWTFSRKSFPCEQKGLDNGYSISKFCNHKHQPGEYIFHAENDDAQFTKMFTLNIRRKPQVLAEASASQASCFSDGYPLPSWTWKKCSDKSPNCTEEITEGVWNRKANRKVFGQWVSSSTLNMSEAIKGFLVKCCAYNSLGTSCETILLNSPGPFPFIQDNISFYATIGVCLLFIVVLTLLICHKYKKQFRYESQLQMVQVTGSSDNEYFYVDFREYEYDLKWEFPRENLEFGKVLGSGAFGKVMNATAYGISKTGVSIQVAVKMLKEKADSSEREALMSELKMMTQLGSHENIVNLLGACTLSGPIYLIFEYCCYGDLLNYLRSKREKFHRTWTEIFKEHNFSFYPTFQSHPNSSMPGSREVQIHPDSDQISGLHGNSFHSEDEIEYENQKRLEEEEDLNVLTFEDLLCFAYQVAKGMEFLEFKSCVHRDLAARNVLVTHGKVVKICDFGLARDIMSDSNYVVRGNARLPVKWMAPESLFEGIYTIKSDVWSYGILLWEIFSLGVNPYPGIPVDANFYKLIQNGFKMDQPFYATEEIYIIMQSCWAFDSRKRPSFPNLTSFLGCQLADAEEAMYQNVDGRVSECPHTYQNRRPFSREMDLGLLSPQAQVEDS

[4] = target: High affinity nerve growth factor receptor (Homo sapiens, UniProt P04629); experiment: Inhibition of TRKA
High affinity nerve growth factor receptor, sequence (P04629 whole entry): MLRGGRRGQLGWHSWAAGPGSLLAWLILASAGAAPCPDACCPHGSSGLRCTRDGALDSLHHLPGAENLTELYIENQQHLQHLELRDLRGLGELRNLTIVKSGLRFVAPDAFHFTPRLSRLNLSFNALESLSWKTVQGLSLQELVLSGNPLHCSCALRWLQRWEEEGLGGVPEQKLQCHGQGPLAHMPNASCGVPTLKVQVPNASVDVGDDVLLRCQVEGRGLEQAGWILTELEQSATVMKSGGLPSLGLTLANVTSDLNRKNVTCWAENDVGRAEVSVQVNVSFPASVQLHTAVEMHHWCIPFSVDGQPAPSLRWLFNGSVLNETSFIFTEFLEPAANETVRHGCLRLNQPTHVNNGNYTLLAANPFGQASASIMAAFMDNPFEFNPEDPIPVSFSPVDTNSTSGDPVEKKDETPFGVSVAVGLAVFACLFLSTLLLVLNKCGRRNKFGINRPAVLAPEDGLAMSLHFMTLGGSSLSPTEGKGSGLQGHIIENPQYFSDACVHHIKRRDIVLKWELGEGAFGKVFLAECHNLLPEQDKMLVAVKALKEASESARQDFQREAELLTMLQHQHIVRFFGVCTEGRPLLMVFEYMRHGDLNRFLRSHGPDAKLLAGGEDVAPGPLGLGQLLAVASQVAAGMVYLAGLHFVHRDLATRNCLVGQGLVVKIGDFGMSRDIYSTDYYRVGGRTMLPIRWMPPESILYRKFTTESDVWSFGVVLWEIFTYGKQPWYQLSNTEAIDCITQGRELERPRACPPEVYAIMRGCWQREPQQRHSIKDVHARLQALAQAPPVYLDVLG

Aurora kinase A = target: T2, Aurora kinase A (Homo sapiens, UniProt O14965); experiment: Inhibition of AurA
T2 sequence (O14965 whole entry): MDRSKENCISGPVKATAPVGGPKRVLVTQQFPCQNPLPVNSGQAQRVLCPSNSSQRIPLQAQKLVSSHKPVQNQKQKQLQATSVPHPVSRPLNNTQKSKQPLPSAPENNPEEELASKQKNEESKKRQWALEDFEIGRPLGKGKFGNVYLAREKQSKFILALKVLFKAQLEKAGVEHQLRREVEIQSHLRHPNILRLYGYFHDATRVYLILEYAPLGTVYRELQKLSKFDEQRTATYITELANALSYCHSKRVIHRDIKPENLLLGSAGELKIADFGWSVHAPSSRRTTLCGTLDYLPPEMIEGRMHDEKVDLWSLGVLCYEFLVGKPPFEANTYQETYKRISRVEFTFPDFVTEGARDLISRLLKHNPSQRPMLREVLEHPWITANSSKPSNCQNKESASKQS

MKN-45 = experiment: Growth inhibition of c-met-amplified human MKN45 cells after 72 hrs by MTS assay; type: functional; conditions: MKN-45, 72 h
SNU-5 = experiment: Growth inhibition of c-met-amplified human SNU5 cells after 72 hrs by MTS assay; type: functional; conditions: SNU-5, 72 h
[5] = Growth inhibition of c-met-amplified human Hs 746T cells after 72 hrs by MTS assay; type: functional; conditions: Hs746T
NCI-N87 = experiment: Growth inhibition of c-met-independent human NCI-N87 cells after 72 hrs by MTS assay; type: functional; conditions: NCI-N87, 72 h
[6] = Cmax in rat at 10 mg/kg, po; type: ADME, organism-based; design: dose 10 mg/kg, route oral; conditions: in vivo
In short: (§1)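 Rat pharmacokinetics: 10 mg/kg dose given, three rats per group.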

[7] = AUC in rat at 10 mg/kg, iv; type: ADME, organism-based; design: dose 10 mg/kg, route intravenous; conditions: plasma; in short: as §1
[8] = AUC in rat at 10 mg/kg, po; type: ADME, organism-based; design: dose 10 mg/kg, route oral; conditions: plasma; in short: as §1
[9] = Clearance in rat at 10 mg/kg, iv; type: ADME, organism-based; design: dose 10 mg/kg, route intravenous; conditions: in vivo; in short: as §1
[10] = Oral bioavailability in rat at 10 mg/kg; type: ADME, organism-based; conditions: in vivo; in short: as §1
[11] = Volume of distribution at steady state in rat at 10 mg/kg, iv; type: ADME, organism-based; design: dose 10 mg/kg, route intravenous; conditions: in vivo, read-out: Vdss; in short: as §1

Hepatocyte growth factor receptor, sequence (P08581 whole entry): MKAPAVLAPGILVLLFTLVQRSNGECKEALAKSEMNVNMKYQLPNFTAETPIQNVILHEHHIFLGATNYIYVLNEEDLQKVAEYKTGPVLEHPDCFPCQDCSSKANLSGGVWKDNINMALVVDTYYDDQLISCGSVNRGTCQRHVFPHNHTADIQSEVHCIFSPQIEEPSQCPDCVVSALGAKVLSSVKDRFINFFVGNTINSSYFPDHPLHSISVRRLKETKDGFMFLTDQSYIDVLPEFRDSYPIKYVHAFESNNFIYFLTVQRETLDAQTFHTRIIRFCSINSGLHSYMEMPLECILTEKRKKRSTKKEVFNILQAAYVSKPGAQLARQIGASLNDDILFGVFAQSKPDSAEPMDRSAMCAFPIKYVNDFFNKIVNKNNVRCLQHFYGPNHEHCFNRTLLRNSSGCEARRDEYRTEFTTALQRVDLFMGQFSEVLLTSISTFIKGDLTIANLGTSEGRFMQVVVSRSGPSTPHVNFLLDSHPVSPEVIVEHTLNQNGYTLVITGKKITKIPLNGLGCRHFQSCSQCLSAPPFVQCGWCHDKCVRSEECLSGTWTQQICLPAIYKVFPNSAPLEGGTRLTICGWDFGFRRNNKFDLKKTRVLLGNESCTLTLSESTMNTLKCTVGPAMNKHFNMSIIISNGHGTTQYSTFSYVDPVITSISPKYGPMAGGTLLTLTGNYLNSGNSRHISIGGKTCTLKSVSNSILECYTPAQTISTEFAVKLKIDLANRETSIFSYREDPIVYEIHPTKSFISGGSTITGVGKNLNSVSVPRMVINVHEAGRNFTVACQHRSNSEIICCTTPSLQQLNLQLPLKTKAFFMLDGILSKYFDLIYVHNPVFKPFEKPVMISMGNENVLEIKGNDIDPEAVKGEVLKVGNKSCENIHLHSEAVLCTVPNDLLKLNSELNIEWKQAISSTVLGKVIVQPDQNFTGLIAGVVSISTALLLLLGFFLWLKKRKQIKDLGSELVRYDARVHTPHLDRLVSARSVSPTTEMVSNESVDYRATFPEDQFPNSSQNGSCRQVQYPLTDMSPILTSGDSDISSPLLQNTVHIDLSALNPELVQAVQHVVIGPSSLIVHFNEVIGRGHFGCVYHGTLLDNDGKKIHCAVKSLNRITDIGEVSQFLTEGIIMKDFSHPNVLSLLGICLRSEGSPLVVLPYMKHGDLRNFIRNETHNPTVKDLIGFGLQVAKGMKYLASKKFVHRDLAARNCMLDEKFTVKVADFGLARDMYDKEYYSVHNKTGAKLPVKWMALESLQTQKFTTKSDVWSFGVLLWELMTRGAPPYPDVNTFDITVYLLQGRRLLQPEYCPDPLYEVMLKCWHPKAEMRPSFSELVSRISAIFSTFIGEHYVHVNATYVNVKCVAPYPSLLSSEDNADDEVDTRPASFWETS
Macrophage-stimulating protein receptor, sequence (Q04912 25-304 limits assumed): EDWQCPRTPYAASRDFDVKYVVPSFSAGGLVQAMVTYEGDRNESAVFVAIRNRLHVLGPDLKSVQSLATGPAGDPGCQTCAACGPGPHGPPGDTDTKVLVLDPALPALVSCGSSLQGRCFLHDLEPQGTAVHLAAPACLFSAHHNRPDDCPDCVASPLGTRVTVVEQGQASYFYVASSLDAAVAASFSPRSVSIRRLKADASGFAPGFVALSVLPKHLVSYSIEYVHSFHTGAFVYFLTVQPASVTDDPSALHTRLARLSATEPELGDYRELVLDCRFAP
Macrophage-stimulating protein receptor, sequence (Q04912 310-1400 limits assumed): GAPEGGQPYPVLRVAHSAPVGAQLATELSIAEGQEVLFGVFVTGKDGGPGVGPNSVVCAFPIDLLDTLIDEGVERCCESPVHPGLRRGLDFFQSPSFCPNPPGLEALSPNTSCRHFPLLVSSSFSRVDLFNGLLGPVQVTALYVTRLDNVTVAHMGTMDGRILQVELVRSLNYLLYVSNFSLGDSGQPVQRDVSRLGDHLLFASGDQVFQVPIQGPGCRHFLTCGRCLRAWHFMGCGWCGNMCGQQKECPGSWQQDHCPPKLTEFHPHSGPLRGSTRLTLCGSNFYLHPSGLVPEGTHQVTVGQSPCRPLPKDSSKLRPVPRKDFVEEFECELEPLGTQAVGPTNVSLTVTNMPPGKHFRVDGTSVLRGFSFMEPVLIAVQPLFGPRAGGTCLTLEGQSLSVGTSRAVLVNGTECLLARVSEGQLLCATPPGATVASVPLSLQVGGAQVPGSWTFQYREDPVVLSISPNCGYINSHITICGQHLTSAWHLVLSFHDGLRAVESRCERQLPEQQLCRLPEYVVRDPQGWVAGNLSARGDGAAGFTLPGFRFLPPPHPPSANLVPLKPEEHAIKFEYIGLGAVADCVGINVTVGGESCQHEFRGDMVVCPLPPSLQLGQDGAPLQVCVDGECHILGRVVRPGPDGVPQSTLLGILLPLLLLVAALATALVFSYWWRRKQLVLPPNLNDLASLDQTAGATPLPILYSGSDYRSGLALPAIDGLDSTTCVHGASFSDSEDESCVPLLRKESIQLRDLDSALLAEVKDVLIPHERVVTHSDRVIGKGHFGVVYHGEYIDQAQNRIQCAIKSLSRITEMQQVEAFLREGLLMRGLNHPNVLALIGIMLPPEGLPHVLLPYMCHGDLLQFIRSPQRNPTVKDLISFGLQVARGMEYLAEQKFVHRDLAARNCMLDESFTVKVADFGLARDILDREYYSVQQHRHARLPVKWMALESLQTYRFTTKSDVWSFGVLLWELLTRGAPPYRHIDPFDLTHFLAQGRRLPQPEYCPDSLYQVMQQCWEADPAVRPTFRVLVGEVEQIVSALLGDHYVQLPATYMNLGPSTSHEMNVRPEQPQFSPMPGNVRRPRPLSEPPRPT

O=c1[nH]ccc2c(Cc3nnc4ccc(-c5cn[nH]c5)nn34)cccc12 gave an IC50 [1] of 5 nM.
In the case of Cn1cc(-c2ccc3nnc(Cc4cccc5c(=O)[nH]ccc45)n3n2)cn1, the IC50 [1] is reported as 2 nM, the IC50 [2] is reported as > 10000 nM and the IC50 [3] is reported as > 10000 nM. The IC50 [4] was > 10000 nM, the IC50 (Aurora kinase A) was > 10000 nM and the GI50 (MKN-45) was 130 nM. The GI50 (SNU-5) was 690 nM, the GI50 [5] was 64 nM and the GI50 (NCI-N87) was > 10000 nM.
In the case of O=c1[nH]ccc2c(Cc3nnc4ccc(-c5ccccc5)nn34)cccc12, the IC50 [1] is reported as 3 nM, the IC50 [2] is reported as > 10000 nM and the IC50 [3] is reported as > 10000 nM. The IC50 [4] was > 10000 nM, the IC50 (Aurora kinase A) was > 10000 nM and the GI50 (MKN-45) was 38 nM. For the same molecule, the GI50 (SNU-5) was 59 nM, the GI50 [5] was 71 nM and the GI50 (NCI-N87) was > 10000 nM. For the same molecule, the Cmax [6] was 300 ng/mL, the AUC [7] was 11200 ng·h/mL and the AUC [8] was 3900 ng·h/mL. It also gave a clearance [9] of 13.3 mL/min/kg, a bioavailability [10] of 35% and a Vd [11] of 6.4 L/kg.
Work on O=c1[nH]ccc2c(Cc3nnc4ccc(-c5cnn(CCO)c5)nn34)cccc12 yielded an IC50 [1] of 2 nM.
Molecule O=c1[nH]ccc2c(Cc3nnc4ccc(-c5cnn(C6CCNCC6)c5)nn34)cccc12 has an IC50 [1] of 27 nM.
In the case of O=c1[nH]ccc2c(Cc3nnc4ccc(N5CCCC5)nn34)cccc12, the IC50 [1] is reported as 27 nM.
Molecule O=c1[nH]ccc2c(Cc3nnc4ccc(N5CCCCC5)nn34)cccc12 has an IC50 [1] of 29 nM.
O=c1[nH]ccc2c(Cc3nnc4ccc(-c5ccsc5)nn34)cccc12 gave an IC50 [1] of 4 nM, a GI50 (MKN-45) of 32 nM and a GI50 (SNU-5) of 56 nM. The GI50 [5] was 170 nM and the GI50 (NCI-N87) was > 10000 nM.
With O=c1[nH]ccc2c(Cc3nnc4ccc(-c5cccnc5)nn34)cccc12 the IC50 [1] was 5 nM, the GI50 (MKN-45) was 420 nM and the GI50 (SNU-5) was 450 nM. For the same molecule, the GI50 [5] was 400 nM and the GI50 (NCI-N87) was > 10000 nM.
In the case of O=c1[nH]ccc2c(Cc3nnc4ccc(-c5csc6ccccc56)nn34)cccc12, the IC50 [1] is reported as 14 nM.
In the case of Cc1ccccc1-c1ccc2nnc(Cc3cccc4c(=O)[nH]ccc34)n2n1, the IC50 [1] is reported as 72 nM.
Molecule O=c1[nH]ccc2c(Cc3nnc4ccc(-c5ccccc5Cl)nn34)cccc12 has an IC50 [1] of 4 nM.
With O=c1[nH]ccc2c(Cc3nnc4ccc(-c5cccc(Cl)c5)nn34)cccc12 the IC50 [1] was 7 nM, the GI50 (MKN-45) was 11 nM and the GI50 (SNU-5) was 19 nM. For the same molecule, the GI50 [5] was 53 nM and the GI50 (NCI-N87) was > 10000 nM.
O=c1[nH]ccc2c(Cc3nnc4ccc(-c5cccc(F)c5)nn34)cccc12 gave an IC50 [1] of 3 nM, a GI50 (MKN-45) of 42 nM and a GI50 (SNU-5) of 52 nM. For the same molecule, the GI50 [5] was 130 nM and the GI50 (NCI-N87) was > 10000 nM.
Work on O=c1[nH]ccc2c(Cc3nnc4ccc(-c5cccc([N+](=O)[O-])c5)nn34)cccc12 yielded an IC50 [1] of 4 nM.
Work on N#Cc1cccc(-c2ccc3nnc(Cc4cccc5c(=O)[nH]ccc45)n3n2)c1 yielded an IC50 [1] of 3 nM, a GI50 (MKN-45) of 36 nM and a GI50 (SNU-5) of 120 nM. The GI50 [5] was 59 nM and the GI50 (NCI-N87) was > 10000 nM.
With O=c1[nH]ccc2c(Cc3nnc4ccc(-c5cccc(O)c5)nn34)cccc12 the IC50 [1] was 3 nM, the GI50 (MKN-45) was 470 nM and the GI50 (SNU-5) was 1100 nM. For the same molecule, the GI50 [5] was 600 nM and the GI50 (NCI-N87) was > 10000 nM.
With COc1cccc(-c2ccc3nnc(Cc4cccc5c(=O)[nH]ccc45)n3n2)c1 the IC50 [1] was 5 nM, the GI50 (MKN-45) was 95 nM and the GI50 (SNU-5) was 130 nM. For the same molecule, the GI50 [5] was 100 nM and the GI50 (NCI-N87) was > 10000 nM.
Work on Cn1ccc2c(Cc3nnc4ccc(-c5cccc(F)c5)nn34)cccc2c1=O yielded an IC50 [1] of 73 nM.
CCn1ccc2c(Cc3nnc4ccc(-c5cccc(F)c5)nn34)cccc2c1=O gave an IC50 [1] of 72 nM.
